Hits are enriched below; roughly 3.7% of the tested compounds scored in any of these assays.
KCNQ1 act: human KCNQ1 channel potentiation or activation; P51787; CHO-K1 KCNQ1, thallium flux FluxOR fluorescence; stronger effect = higher value; B-score at 10 µM; actives 0.35% (n = 310,000);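 active means fluorescence ratio B-score, a plate-corrected score, at least three library SD, with initial intensity B-score within 5 SD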
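Assay system: stable KCNQ1 CHO-K1 line; medium: assay buffer, equal DMSO in all wells; timing: 90 min dye loading and 20 min compound exposure, both at room temperature; technique: kinetic FluxOR thallium fluorescence, 10-s 1-Hz baseline, 110-s post-stimulus read; read-out basis: B score of baseline-normalized fluorescence ratio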
KCNK3 inh: human KCNK3 channel inhibition, primary screen; O14649; CHO-KCNK3 thallium flux, FluxOR fluorescence; stronger effect = lower value; B-score at 10 µM; actives 0.84% (n = 340,000); AID 602410;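 active means B-score under library mean minus 4 SD, starting fluorescence ratio at most library mean plus 5 SD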;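 further: more negative B-score means stronger inhibition of thallium flux through KCNK3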
KCNQ1 block: blocks the human KCNQ1 potassium channel; actives 1.3% (n = 310,000); B-score at 10 µM; CHO-K1 KCNQ1, FluxOR thallium flux fluorescence; stronger effect = higher value; P51787;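 active means compounds whose thallium flux B-score, printed positive for inhibition, exceeds three library SD while starting fluorescence stays within three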;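 further: channel opened by potassium depolarization with thallium stimulus after 20 min compound exposure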
hERG protect: shields human hERG channel from block by proarrhythmic agents; Q12809; CHO-hERG, FluxOR thallium flux, dofetilide IC70 present; activation (rescue from dofetilide block), less the hit threshold, % at 10 µM; actives 0.51% (n = 310,000); AID 1511;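 active means activation above the mean of controls blocked by dofetilide plus 5 SD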;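 further: thallium influx through hERG after potassium depolarization seen as dye fluorescence rise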
Kir21 block: Kir2.1 (mouse) channel inhibition. P35561. HEK293-Kir2.1, FluxOR thallium flux fluorescence; stronger effect = lower value. B-score at 10 µM. actives 0.85% (n = 310,000);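 active means fluorescence ratio B-score at or below minus 3 SD of library scores, with starting-brightness B-score within 2 SD, cut at about -4.2 in these data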;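 further: channel flux triggered by added potassium and thallium sulfate stimulus; B-score of peak minus minimum fluorescence over baseline after thallium stimulus; more negative B-score means stronger Kir2.1 block with less thallium influx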
Target sequence (P35561 whole entry, looked up): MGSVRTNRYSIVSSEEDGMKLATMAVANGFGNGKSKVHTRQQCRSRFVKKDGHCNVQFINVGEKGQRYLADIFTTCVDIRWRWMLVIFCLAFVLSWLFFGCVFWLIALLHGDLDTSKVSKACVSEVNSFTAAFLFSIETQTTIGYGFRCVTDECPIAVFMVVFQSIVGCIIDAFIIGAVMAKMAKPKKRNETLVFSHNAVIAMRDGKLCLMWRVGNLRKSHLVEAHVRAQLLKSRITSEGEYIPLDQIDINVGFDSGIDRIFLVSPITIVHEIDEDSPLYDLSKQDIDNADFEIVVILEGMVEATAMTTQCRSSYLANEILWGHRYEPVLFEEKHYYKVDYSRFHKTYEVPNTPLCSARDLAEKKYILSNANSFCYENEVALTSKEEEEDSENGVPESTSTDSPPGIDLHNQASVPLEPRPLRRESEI
KCNK9 inh: human KCNK9 channel inhibition | HEK293 KCNK9, FluxOR thallium flux fluorescence; stronger effect = lower value | B-score at 10 µM | actives 1.2% (n = 310,000) | AID 488922;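 active means ratio B-score over 3 SD below the library mean, with starting fluorescence within 5 SD of its mean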;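 further: negative B-score means less thallium flux so channel inhibition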
A number is an active result; . = inactive; / = not tested or not shown; ! = not confirmed by another sample.

SMILES	KCNQ1 act	KCNK3 inh	KCNQ1 block	hERG protect	Kir21 block	KCNK9 inh
O=C(Nc1ccc(NC(=O)c2ccccc2O)cc1)Nc1ccc(F)cc1F	.	.	.	.	.	.
O=C(NC(Nc1ncc(S(=O)(=O)c2ccc([N+](=O)[O-])cc2)s1)(C(F)(F)F)C(F)(F)F)c1ccc(Cl)cc1	.	.	.	.	-6.91	.
Cc1ccc(S(=O)(=O)/N=C2/NC(=O)/C(=C/c3ccncc3)S2)cc1	.	/	.	.	.	.
Cc1ccccc1NC(=O)CN1C(=O)c2ccccc2C1=O	.	.	.	.	.	.
CCCn1c(C)cc(C(=O)COC(=O)c2cc(S(=O)(=O)NCC(C)C)c(Cl)cc2Cl)c1C	.	.	.	.	.	-7
Cc1ccc(N(CC(=O)Nc2cc(Cl)ccc2Oc2ccccc2)S(C)(=O)=O)cc1C	.	.	.	.	.	-7.5
CCCCn1c(-c2ccccc2)cnc1SCC(=O)NCCc1ccc(OC)c(OC)c1	.	.	.	.	-6.3	.
CC(C)(C)OC(=O)N1CCC(CC2CC(c3ccccc3)=NO2)(C(=O)O)CC1 (configuration not stated)	.	.	.	.	.	.
CCCN1C=CC(=C/C=C(\C#N)C(=O)OCC)C=C1	.	/	12	.	.	.
CCn1c(=S)[nH]c2c(c1=O)C(C)(C)Cc1ccccc1-2	17	.	.	45	.	.
O=C(Cc1c[nH]c2ccccc12)NCc1ccc(Cl)cc1Cl	.	.	.	.	-4.25	.
Cc1cc(N(C)C)ccc1[N+](=O)[O-]	.	.	.	4.7	.	.
CCCc1cc(=O)n2[nH]cc(-c3ccc(Cl)cc3)c2n1	10	.	.	.	.	.
CCOC(=O)c1c(NC(=O)COC(=O)c2nccnc2N)sc2c1CCC2	/	-10.8	/	/	/	/
COc1cccc(NC(=O)C2C3C=CC(C3)C2C(=O)O)c1 (configuration not stated)	.	.	.	7.4	.	.
COc1ccc(CNC(=O)CN2C(=O)NC(C)(c3cccc(Br)c3)C2=O)cc1 (configuration not stated)	.	.	.	.	.	.
CCN(CC)C(=O)COCc1cc(-c2ccc3c(c2)OCO3)on1	.	.	.	.	.	.
COc1ccc(CCNC/C=C/c2ccccc2)cc1	.	.	.	.	-8.4	.
Cc1ccc(NC(=O)CCC(=O)Nc2nnc(C3CCCCC3)s2)cc1	.	.	.	.	.	.
COc1ccc(C(=O)NC(C)CCc2ccccc2)cc1 (configuration not stated)	.	.	.	.	.	.
COc1ccc(CCn2c(C)nc3c(c(=O)c4ccccc4n3C)c2=O)cc1	.	.	.	.	.	.
CCOC(=O)Cn1c(=S)[nH]c2c(oc3ccc(Cl)cc32)c1=O	12	.	.	.	.	.
O=C(Nc1ccncc1)C1CCN(S(=O)(=O)c2c(Cl)cccc2Cl)CC1	.	.	.	.	.	-7
COc1cc(/C=C(\C#N)C(=O)c2c[nH]c3ccccc23)cc(OC)c1O	.	.	7	.	.	.
O=C(NN1C(=O)/C(=C/c2cc([N+](=O)[O-])ccc2O)SC1=S)c1ccccc1O	.	/	.	.	.	.
SMILES	KCNQ1 act	KCNK3 inh	KCNQ1 block	hERG protect	Kir21 block	KCNK9 inh
Brc1cc2c(cc1-c1nc3ccccc3s1)OCO2	.	.	.	.	.	-7.12
CCC[C@H]1COCCS(=O)(=O)N1Cc1ccc(Br)cc1	.	/	.	.	-6.1	.
CC(c1ccon1)N(C)C(=O)c1ccc2nc(Cc3cccc(Cl)c3)oc2c1 (configuration not stated)	.	.	.	.	.	.
O=C(O)c1ccc(COc2ccccc2Cl)cc1	.	.	.	.	.	.
COCCOc1ccc(C(F)(F)F)cc1NC(=O)c1ccc(C)cc1	.	.	.	.	.	.
CCCN(CCC)C1=N/C(=C\c2ccco2)C(=O)N1c1ccccc1	.	.	.	.	.	-7.7
CC(C)(C)C1=CC=C(C(C)(C)C)C(=O)C1=O	.	/	10	.	.	.
OCCN(CCO)c1ccc(C(c2ccccc2Cl)c2ccc(N(CCO)CCO)cc2Cl)c(Cl)c1	11	.	.	.	.	.
O=C(Nc1ccc2c(c1)OCO2)C1CCCN1C(=O)Nc1ccccc1F (configuration not stated)	.	.	.	5.6	.	.
O=C(Cn1cc([N+](=O)[O-])ccc1=O)NCC1COc2ccccc2O1 (configuration not stated)	/	.	/	/	/	/
CCCCCCCNC(=O)C1(CC2CC(c3ccc(Cl)cc3)=NO2)CCN(C(=O)Cc2ccc(F)cc2)CC1 (configuration not stated)	.	.	.	.	.	.
C[C@@H](C(=O)CC(=O)OC(C)(C)C)[C@@H](O)c1c(F)cccc1Cl	.	.	.	.	.	-8.01
CCC1=C(OC(=O)N(CC)CC)N2C(=O)OC(=NCCc3c[nH]c4ccccc34)[C@]2(Cc2ccccc2)[C@H]2C1=CC[C@H]1C(=O)N(CC)C(=O)[C@H]12	.	.	.	.	.	-6.83
NNC(=O)c1cc(C23CC4CC(CC(C4)C2)C3)nc2ccccc12	.	.	6	.	.	.
O=C(COC(=O)Cc1ccc(Br)cc1)NCc1ccc2c(c1)OCO2	/	.	/	/	/	/
COc1cc(C2C3=C(CC(C)(C)CC3=O)OC(N)=C2[N+](=O)[O-])ccc1O (configuration not stated)	.	.	.	.	.	.
Cc1ccc(CNC(=O)[C@@H](NC(=O)C2CCN(C(=O)[C@@H](N)CC(C)C)CC2)C(C)C)cc1	.	.	.	.	.	.
Clc1ccc(C2=C3CCCCn4c(-c5ccccc5)c[n+](c43)C2)cc1	.	.	7	.	.	.
COc1ccc(Cl)cc1N(C)C(=O)CCNC(=O)Cn1cnc2ccccc2c1=O	.	.	.	5.0	.	.
COc1ccc(Nc2cc(C)c3ccc(O)cc3n2)cc1	.	.	.	.	-4.69	.
O=C(NC(=S)Nc1nc2c(s1)CCCC2)c1ccc(C(=O)c2ccccc2)cc1	9	.	.	14	.	.
COc1ccc(/C=N/Nc2cc(C)nc3c(C)cccc23)cc1	.	.	6	.	.	.
O=C(CCc1ccccc1)NC(=S)Nc1ccccc1Br	.	.	.	5.0	.	.
CS(=O)(=O)N1CCN(C(=O)C2c3ccccc3Oc3ccccc32)CC1	.	.	.	.	.	.
Cn1c(N2CCN(C(=O)Nc3ccc(F)cc3)CC2)nc2ccccc21	.	.	.	.	.	.
SMILES	KCNQ1 act	KCNK3 inh	KCNQ1 block	hERG protect	Kir21 block	KCNK9 inh
COc1ccc(NC(=O)COc2ccccc2)c(OC)c1	.	.	.	.	.	.
C=CCN1C(=O)c2ccccc2Sc2ccc(C(=O)NCC(OC)OC)cc21	.	.	.	.	.	.
CCOC(=O)c1c(NC(=O)C(NCCN(C)C)c2ccccc2)sc2c1CCCC2 (configuration not stated)	.	.	.	.	-6.22	.
Cc1noc(C)c1-c1csc(N2CCC(C(N)=O)CC2)n1	/	.	/	/	/	/
CCC1CCCCN1S(=O)(=O)c1ccccc1[N+](=O)[O-] (configuration not stated)	.	.	.	.	-4.3	.
COC(=O)C1=C(C)NC(C)=C(C(=O)OC)C1c1ccc(-c2cccc(Cl)c2Cl)o1	.	.	.	.	.	.

Screening data: PubChem, Johns Hopkins Ion Channel Center
